Measured values as given in ChEMBL document CHEMBL1141656, “N-{[(6-substituted-1,3-benzothiazole-2-yl)amino]carbonothioyl}-2/4-substituted benzamides: synthesis and pharmacological evaluation” (Eur J Med Chem, 2008).

Tests used:
Mus musculus [1] = assay: Anticonvulsant activity in ip dosed CF1 albino mouse assessed as minimum effective dose after 0.5 hrs by MES screen test; assay type: functional
Summary of the method: (§1)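 Mice given test compounds i.p. at 30, 100 and 300 mg/kg (one to four mice per dose), suspended in 1% Tween 80 or 0.5% methylcellulose–water. Maximal electroshock seizure test, read at 0.5 and 4 h after dosing. Value is the lowest dose protecting half or more of the mice.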

Mus musculus [2] = assay: Anticonvulsant activity in ip dosed CF1 albino mouse assessed as minimum effective dose after 4 hrs by MES screen test; assay type: functional; summary of the method: as §1
Mus musculus [3] = assay: Anticonvulsant activity in ip dosed CF1 albino mouse assessed as minimum effective dose after 0.5 hrs by scPTZ test; assay type: functional
Summary of the method: (§2)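 Mice dosed i.p. at 30, 100 and 300 mg/kg in 1% Tween 80 or 0.5% methylcellulose–water, then challenged 0.5 and 4 h later. PTZ in 0.9% NaCl was injected s.c. at the posterior midline. Mice were watched for 30 min. Protection meant no clonic spasm lasting at least 5 s. Value is the minimum dose active in half or more of the mice.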

Mus musculus [4] = assay: Anticonvulsant activity in ip dosed CF1 albino mouse assessed as minimum effective dose after 4 hrs by scPTZ test; assay type: functional; summary of the method: as §2
Mus musculus [5] = species: Mus musculus; assay: Neurotoxicity in CF1 albino mouse after 0.5 hrs by rotarod test; assay type: toxicity, organism-based; details: in vivo
Mus musculus [6] = species: Mus musculus; assay: Neurotoxicity in CF1 albino mouse after 4 hrs by rotarod test; assay type: toxicity, organism-based; details: in vivo
Rattus norvegicus [7] = assay: Hepatotoxicity in Sprague-Dawley rat assessed as total protein level per 100 ml of blood at 30 mg/kg, po after 15 days; assay type: toxicity, organism-based; parameters: dose 30 mg/kg, route oral; details: in vivo, 360 h
Summary of the method: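 Rats given 30 mg/kg/day p.o. in methylcellulose for two weeks, then anesthetized with ether. Blood was collected from the liver. SGOT, SGPT, alkaline phosphatase, total protein and albumin were measured by reported methods.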

Rattus norvegicus [8] = species: Rattus norvegicus; assay: Hepatotoxicity in Sprague-Dawley rat assessed as presence of normal hepatic parenchyma with portal triad and central vein by histopathological study; assay type: toxicity, organism-based; details: in vivo
Summary of the method: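 Rats were dosed chronically and sacrificed under light ether anesthesia 24 h after the last dose. Livers were removed, washed in normal saline and embedded in paraffin. Sections 5–6 thick were cut, stained with haematoxylin and eosin, and examined microscopically.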

Rattus norvegicus [9] = assay: Antidepressant activity in Wistar rat assessed as mean average immobility time during 5 mins of test period at 30 mg/kg, po after 30 mins by forced-swimming test; assay type: functional

SMILES	Activity (Mus musculus [1])	Activity (Mus musculus [2])	Activity (Mus musculus [3])	Activity (Mus musculus [4])	Activity (Mus musculus [5])	Activity (Mus musculus [6])	Activity (Rattus norvegicus [7])	Activity (Rattus norvegicus [8])	Activity (Rattus norvegicus [9])
O=C(NC(=S)Nc1nc2ccc(F)cc2s1)c1ccccc1	30 mg/kg	30 mg/kg	30 mg/kg	100 mg/kg	Not Active	Not Active	1.8 g	Non-toxic	24 s
COc1ccc(C(=O)NC(=S)Nc2nc3ccc(Cl)cc3s2)cc1	30 mg/kg	30 mg/kg	30 mg/kg	100 mg/kg	Not Active	Not Active	1.79 g	Non-toxic	34.2 s
O=C(NC(=S)Nc1nc2ccc(Cl)cc2s1)c1ccccc1	300 mg/kg	300 mg/kg	100 mg/kg	300 mg/kg	–	–	–	Non-toxic	29 s
Cc1ccc2nc(NC(=S)NC(=O)c3ccccc3)sc2c1	300 mg/kg	300 mg/kg	300 mg/kg	300 mg/kg	–	–	–	Non-toxic	29 s
O=C(NC(=S)Nc1nc2ccc(Br)cc2s1)c1ccccc1Cl	300 mg/kg	300 mg/kg	300 mg/kg	300 mg/kg	–	–	–	Non-toxic	22.6 s
COc1ccc(C(=O)NC(=S)Nc2nc3ccc([N+](=O)[O-])cc3s2)cc1	–	–	–	–	–	–	–	Non-toxic	27.8 s
COc1ccc(C(=O)NC(=S)Nc2nc3ccc(C)cc3s2)cc1	300 mg/kg	300 mg/kg	–	–	–	–	–	Non-toxic	10.2 s
O=C(NC(=S)Nc1nc2ccc(F)cc2s1)c1ccccc1Cl	30 mg/kg	100 mg/kg	100 mg/kg	300 mg/kg	Not Active	Not Active	1.83 g	Non-toxic	25 s
O=C(NC(=S)Nc1nc2ccc(F)cc2s1)c1ccc(Cl)cc1	100 mg/kg	300 mg/kg	–	–	–	–	–	Non-toxic	24.6 s
Cc1ccc2nc(NC(=S)NC(=O)c3ccccc3Cl)sc2c1	30 mg/kg	30 mg/kg	30 mg/kg	30 mg/kg	Not Active	Not Active	1.71 g	Non-toxic	40.4 s
O=C(NC(=S)Nc1nc2ccc(Cl)cc2s1)c1ccc(Cl)cc1	30 mg/kg	100 mg/kg	100 mg/kg	300 mg/kg	Not Active	Not Active	1.9 g	Non-toxic	20.2 s
Cc1ccc2nc(NC(=S)NC(=O)c3ccc(Cl)cc3)sc2c1	30 mg/kg	100 mg/kg	100 mg/kg	100 mg/kg	Not Active	Not Active	1.88 g	Non-toxic	30 s
COc1ccc(C(=O)NC(=S)Nc2nc3ccc(OC)cc3s2)cc1	300 mg/kg	300 mg/kg	300 mg/kg	300 mg/kg	–	–	–	Non-toxic	16.8 s
O=C(NC(=S)Nc1nc2ccc(Cl)cc2s1)c1ccccc1Cl	300 mg/kg	300 mg/kg	300 mg/kg	300 mg/kg	–	–	–	Non-toxic	32.6 s
COc1ccc2nc(NC(=S)NC(=O)c3ccccc3)sc2c1	100 mg/kg	100 mg/kg	300 mg/kg	300 mg/kg	–	–	–	Non-toxic	19.8 s
O=C(NC(=S)Nc1nc2ccc(Br)cc2s1)c1ccc(Cl)cc1	100 mg/kg	100 mg/kg	300 mg/kg	300 mg/kg	–	–	–	Non-toxic	38 s
COc1ccc(C(=O)NC(=S)Nc2nc3ccc(F)cc3s2)cc1	–	–	–	–	–	–	–	Non-toxic	31.2 s
COc1ccc2nc(NC(=S)NC(=O)c3ccccc3Cl)sc2c1	30 mg/kg	100 mg/kg	100 mg/kg	100 mg/kg	Not Active	Not Active	1.98 g	Non-toxic	42.6 s
COc1ccc2nc(NC(=S)NC(=O)c3ccc(Cl)cc3)sc2c1	300 mg/kg	300 mg/kg	300 mg/kg	300 mg/kg	–	–	–	Non-toxic	43 s
O=C(NC(=S)Nc1nc2ccc([N+](=O)[O-])cc2s1)c1ccccc1	300 mg/kg	300 mg/kg	300 mg/kg	300 mg/kg	–	–	–	Non-toxic	14.8 s
NC(=O)N1c2ccccc2C=Cc2ccccc21 [CARBAMAZEPINE]	30 mg/kg	100 mg/kg	100 mg/kg	100 mg/kg	Not Active	Not Active	–	Non-toxic	–
CNCCC(Oc1ccc(C(F)(F)F)cc1)c1ccccc1 (stereo not drawn) [FLUOXETINE]	29.6 mg/kg	14.2 mg/kg	–	–	–	–	–	–	–
O=C1NC(=O)C(c2ccccc2)(c2ccccc2)N1 [PHENYTOIN]	30 mg/kg	30 mg/kg	–	–	Not Active	Not Active	–	Non-toxic	–
